Screens from PubChem.
NR2E3 ag-1: human photoreceptor-specific nuclear receptor agonism; Q9Y5X4; AID 602229; inhibition of corepressor binding, % at 3.98 µM; CHO-S Gal4-NCOR/VP16-NR2E3 two-hybrid, luciferase; 360,000 compounds, 0.35% hits;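 active means inhibition above the mean of all tested compounds plus 3 SD, cut at about 70% in these data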;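 further: 0% = DMSO with NR2E3 transfected cells and 100% = cells lacking NR2E3 construct; higher means lower luciferase signal from less NR2E3 corepressor binding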
Target sequence (Q9Y5X4 whole entry, looked up, the tested form may be a part): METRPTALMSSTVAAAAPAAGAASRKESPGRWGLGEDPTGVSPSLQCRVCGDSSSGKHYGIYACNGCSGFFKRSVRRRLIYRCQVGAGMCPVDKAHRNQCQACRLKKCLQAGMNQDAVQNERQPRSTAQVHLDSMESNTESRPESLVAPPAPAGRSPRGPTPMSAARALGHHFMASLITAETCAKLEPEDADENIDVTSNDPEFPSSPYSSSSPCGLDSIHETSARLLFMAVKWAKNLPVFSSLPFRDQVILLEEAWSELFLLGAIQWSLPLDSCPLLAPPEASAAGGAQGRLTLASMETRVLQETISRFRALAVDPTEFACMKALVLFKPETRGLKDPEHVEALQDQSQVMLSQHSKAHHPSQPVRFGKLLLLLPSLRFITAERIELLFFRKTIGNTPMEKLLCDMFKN
NR2E3 ag-2: NR2E3 (human) agonism; Q9Y5X4; GST-NR2E3/biotin-RetCOR TR-FRET, 1536-well; inhibition of corepressor binding, % at 4.78 µM; 320,000 compounds, 0.12% hits;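 active means percent inhibition above the cutoff of mean plus 3 SD of all tested compounds, set per screening campaign, cut at about 20% in these data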;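 further: 0% = DMSO wells and 100% = biotin wells as full block of FRET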
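Material: NR2E3–RetCOR corepressor complex | Quantity: 1.35 nM GST-tagged NR2E3 final | Schedule: 5 h at 4 °C | Replication: Singlicate compound wells | Reagent: RetCOR corepressor, biotinylated, 7 nM | Controls: Biotin wells as high control, 0.6% DMSO wells as low control | Signal: TR-FRET, Eu(K)-anti-GST donor, streptavidin-D2 acceptor, ex 340, em 617/671 nm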
T cell HTS: modulates CD8 T cell binding to vesicles. response (vesicle binding), % at 7 µM. 2C CD8+ T cell-vesicle binding, flow cytometry; active compounds read low. 330,000 compounds, 0.068% hits;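 active means response, share of CD8 T cells binding vesicles, and their 90th percentile fluorescence all below set limits, cut at about 80% in these data, passing the limit was not always enough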;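 further: values below 100% mean blocked vesicle binding to the CD8+ T cells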
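Assay system: 2C TCR transgenic mouse naive CD8+ T cells, MACS-purified | Read-out: CD8+ gate FL2 mean fluorescence as % of same-row positive control | Signal: High-throughput flow cytometry with anti-B7-1 and anti-CD8 staining | Timing: Binding step 1.5 h, 37 °C, antibody labelling 20 min, ice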
Myeloid diff MLP: myeloid differentiation induction. ER-HoxA9 myeloid progenitors, lysozyme-GFP differentiation, flow cytometry. calls only at 10 µM. 360,000 compounds, 1% hits. AID 624256;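 active means normalized GFP-positive differentiation at or above the plate's own cutoff, the solvent-only control mean plus 3 SD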;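 further: cells exposed to compound for four days before flow analysis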
GAA850 FXN act: frataxin GAA850 promoter activation; 360,000 compounds, 0.56% hits; HEK293 lucGAA850 FXN promoter luciferase reporter, 24 h; percent of 10 µM SAHA response; activation, % at 6 µM;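 active means activation above the average of all compounds screened plus 3 SD, cutoff fixed separately per campaign, cut at about 7.5% in these data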;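 further: 0% = DMSO wells and 100% = 10 µM SAHA wells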
Myeloid diff CP1: promotes myeloid progenitor differentiation | ER-HoxA9 myeloid progenitors, GFP/Mac1 double-positive flow | shares compounds with Myeloid diff MLP | calls only | 2,300 compounds, 2% hits;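 active means share of green or green-and-red cells above 9 and 9% in run 1 or 4 and 3% in run 2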
GFP autofluor: compound fluorescence in myeloid differentiation counter-screen; shares compounds with Myeloid diff MLP; ER-HoxA9 myeloid progenitors, no estrogen, GFP autofluorescence flow cytometry; vehicle wells 0%, positive control 100%; AID 651707; 2,300 compounds, 7.4% hits; fluorescence response, % (concentration not given with the values);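 active means over 5% cells positive for green fluorescent reporter, or over 2% positive for both it and APC stain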;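 further: range taken on the double positive population between DMSO and positive control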
Numbers without * were called inactive; i = inactive; · = no result given; + = active, no number. Compounds with a hit are over-represented: about 2% of the library has one in this group of screens.

SMILES	NR2E3 ag-1	NR2E3 ag-2	T cell HTS	Myeloid diff MLP	GAA850 FXN act	Myeloid diff CP1	GFP autofluor
c1ccc2sc(NC3=NCN(C4CCCCC4)CN3)nc2c1	-15	2	371	i	1	·	·
COc1nc(C)ccc1-c1noc(-c2ccccn2)n1	-90	3	104	i	6	i	0
O=C(Nc1cccc2ccccc12)c1ccc([N+](=O)[O-])s1	-1	3	129	i	0	·	·
NNC(=O)c1ccc(COc2ccc3ccccc3c2)o1	-139	4	336	+	1	i	0
CC12CCC(C(=O)N/N=C/c3ccc(O)cc3)(OC1=O)C2(C)C (configuration not stated)	-30	5	293	i	0	·	·
C[C@@H]1CN([C@H](C)CO)C(=O)CCCn2nncc2CO[C@H]1CN(C)S(=O)(=O)c1ccccc1F	-19	·	·	i	0	·	·
Cc1cccc(C(=O)OCC(=O)c2c(N)n(CC(C)C)c(=O)n(C)c2=O)c1O	-29	5	237	i	0	·	·
NC(=O)c1ncn([C@@H]2O[C@H](CNCc3cccc(OC4CCCC4)c3)[C@@H](O)[C@H]2O)n1	-27	·	·	i	1	·	·
Cc1cccc(-n2ncc3c2CCCC3NC(=O)CCN2Cc3ccccc3C2=O)c1C (configuration not stated)	9	1	230	i	-4	·	·
O=C(c1ccc(-c2ccc([N+](=O)[O-])cc2)o1)N1CCCCCCC1	-29	0	658	+	6	i	0
COc1cccc(C(=O)NCC(C)(C)SCc2ccc(F)cc2)c1	-1	0	385	i	0	·	·
CC(C)NC(=O)N(C)C[C@H]1OCCCC[C@H](C)Oc2ccc(NC(=O)NC3CCCCC3)cc2C(=O)N([C@H](C)CO)C[C@@H]1C	-32	·	·	i	-2	·	·
Cc1cccc(NC(=S)N(C)C2CCCCC2)c1	-15	-2	378	i	2	i	0
Nc1ccn([C@@H]2O[C@H](CNCc3ccc(Oc4cc(-n5cccn5)ncn4)cc3)[C@@H](O)[C@H]2O)c(=O)n1	-14	·	·	i	0	·	·
O=C(/C=C/c1ccccc1Cl)Nc1ccncc1	-4	-3	164	+	2	i	0
CC(C)(C)OC(=O)C[C@@H]1C/C=C\C[C@H](CC(=O)N[C@@H](CO)Cc2ccccc2)C(=O)N[C@H](C(C)(C)C)COC1=O	-37	·	388	i	0	·	·
CCCC(=O)C1=C(O)C(C(=O)OC)C(C)(C)CC1=Nc1ccccc1 (configuration not stated)	-6	4	320	i	1	i	0
COc1cccc(N=C(N)N=C(N)N)c1	12	0	344	+	2	i	0
COc1cccc(/C=C2\SC(=S)N(CCCC(=O)Nc3ccc(C(=O)O)cc3)C2=O)c1	19	0	143	i	-6	·	·
COc1ccccc1/C=C/C=C1\Oc2c(ccc(O)c2CN2CCN(CCO)CC2)C1=O	17	-2	65	i	1	i	0
CCn1nc(C)c(CN2CCC(Oc3ccc(C(=O)N4CCCC4)cc3)CC2)c1C	1	2	497	i	-1	·	·
N#CC1=C(N)Oc2n[nH]c(-c3ccccn3)c2C1c1c(F)cccc1Cl (configuration not stated)	-8	3	253	i	-1	i	0
CC[N+](C)(CC)CCC(c1ccccc1)C1CCCCC1 (configuration not stated)	-29	-4	174	i	-1	i	0
CCOC(=O)N1CCN(c2ccc(Cl)c(Cl)c2)CC1	19	0	335	+	-2	i	0
CC(OC(=O)c1ccc(NC(=O)CC#N)cc1)C(=O)NC(c1ccccc1)c1ccccc1 (configuration not stated)	6	·	316	i	-2	i	1
SMILES	NR2E3 ag-1	NR2E3 ag-2	T cell HTS	Myeloid diff MLP	GAA850 FXN act	Myeloid diff CP1	GFP autofluor
O=[N+]([O-])c1cccc(/C(=N/N=C/c2ccccc2Br)C23CN4CN(CN(C4)C2)C3)c1	11	0	287	+	-1	i	0
Cc1ccc(S(=O)(=O)N2CC3C(=O)CC(c4ccccc4)N(S(=O)(=O)c4ccc(C)cc4)C3CC2c2cccc(Cl)c2)cc1 (configuration not stated)	·	·	·	+	·	i	1
C1CCCCCC(NCCN2CCNCC2)CCCCC1	10	-2	565	+	2	i	0
COc1cc(OC)c(OC)cc1/C=N/NC(=O)c1ccc(CSc2nc(C)cc(C)n2)cc1	-13	-1	291	+	0	i	0
CCOc1cc(C)c(S(=O)(=O)Nc2ccc(Cl)cn2)cc1C	27	4	236	i	2	i	0
COc1ccc([C@@H]2[C@@H]3C(=O)N(C(C)(C)C)C(=O)[C@@H]3[C@]3(Cc4ccc(Cl)cc4)C(=O)N(c4cccc(Br)c4)C(=O)N23)cc1	11	3	543	i	1	·	·
Nc1ccc(S(=O)(=O)Nc2nccc(/C=C/c3cccc(Br)c3)n2)cc1	25	7	239	+	3	i	0
O=C(NCC(c1ccco1)N1CCCCC1)c1ccc(COc2ccccc2)cc1 (configuration not stated)	0	-3	215	i	1	·	·
CC(Sc1nc2ccccc2c(=O)n1CC1CCCO1)C(=O)N(C)Cc1ccccc1 (configuration not stated)	-15	9	480	i	-1	·	·
Cc1ccc(S(=O)(=O)CCSc2nc(C)cc(C)c2C#N)cc1	5	2	320	+	3	i	0
COc1cc(OC)c(-c2c3cc(O)c(=O)cc-3oc3cc(O)c(O)cc23)cc1OC	-17	-3	336	+	-3	i	99*
O=c1[nH]cc(-c2ccc(Br)cc2)n1Cc1ccccc1	0	4	762	i	0	i	0
O=C(OCc1nnc(-c2ccc(Cl)cc2)o1)c1ccc(O)cc1	-5	-1	170	i	3	·	·
Cc1cccc(C)c1NC(=O)C(c1ccccc1)N1CCC(c2ccccc2)CC1 (configuration not stated)	·	·	·	i	·	·	·
CCc1cn(C2CC(O)C(CO)O2)c(=O)[nH]c1=O (configuration not stated)	-26	0	316	+	1	i	0
CCOC(=O)C1CCN(Cc2cc(C(C)C)c(O)c(C(C)C)c2)CC1	7	5	243	+	5	i	1
O=C(Cc1cccc(NC(=O)C2CCN(C(=O)C3CCC3)CC2)c1)Nc1cccc(C(=O)N2CCOCC2)c1	-21	·	·	i	1	·	·
Fc1cccc(-n2c(-c3ccco3)nc3nc4ccccc4nc32)c1	-18	-2	126	i	2	·	·
COC(=O)C[C@@H]1C[C@@H]2c3cc(NS(=O)(=O)c4ccccc4)ccc3O[C@@H]2[C@@H](CO)O1	8	·	·	i	1	·	·
